The source of these data is publication PMC3483883 (Bioorganic & medicinal chemistry letters, 2012).

Data set [1] relates to fluconazole resistant Candida albicans strains. The note with it: series of strains; cited from earlier work.
Data set [2] concerns the target T1, LdTopIB (Leishmania donovani, UniProt A0A3Q8IHS4+Q8WQM6). As to the kind of experiment: Plasmid DNA relaxation assay, LdTopIB. Format: biochemical.
Data set [3] relates to Trypanosoma brucei rhodesiense (bloodstream forms). The data set is described as follows: Antiprotozoal activity against T. brucei rhodesiense bloodstream forms. The class given is cell-based. The note with it: read-out: Trypanosoma brucei rhodesiense IC50.
Data set [4] concerns Leishmania donovani (axenic amastigotes). As to the kind of experiment: Antiprotozoal activity against L. donovani axenic amastigotes. The class given is cell-based. The note with it: read-out: Leishmania donovani IC50.
The nature of the next data set: L6 cell cytotoxicity. Format: cell-based. The note with it: rat, L6 cells (rat skeletal myoblasts).
For data set [5], the target named is T2, hTopIB (Homo sapiens, UniProt P11387).
T2 sequence (P11387 1-765): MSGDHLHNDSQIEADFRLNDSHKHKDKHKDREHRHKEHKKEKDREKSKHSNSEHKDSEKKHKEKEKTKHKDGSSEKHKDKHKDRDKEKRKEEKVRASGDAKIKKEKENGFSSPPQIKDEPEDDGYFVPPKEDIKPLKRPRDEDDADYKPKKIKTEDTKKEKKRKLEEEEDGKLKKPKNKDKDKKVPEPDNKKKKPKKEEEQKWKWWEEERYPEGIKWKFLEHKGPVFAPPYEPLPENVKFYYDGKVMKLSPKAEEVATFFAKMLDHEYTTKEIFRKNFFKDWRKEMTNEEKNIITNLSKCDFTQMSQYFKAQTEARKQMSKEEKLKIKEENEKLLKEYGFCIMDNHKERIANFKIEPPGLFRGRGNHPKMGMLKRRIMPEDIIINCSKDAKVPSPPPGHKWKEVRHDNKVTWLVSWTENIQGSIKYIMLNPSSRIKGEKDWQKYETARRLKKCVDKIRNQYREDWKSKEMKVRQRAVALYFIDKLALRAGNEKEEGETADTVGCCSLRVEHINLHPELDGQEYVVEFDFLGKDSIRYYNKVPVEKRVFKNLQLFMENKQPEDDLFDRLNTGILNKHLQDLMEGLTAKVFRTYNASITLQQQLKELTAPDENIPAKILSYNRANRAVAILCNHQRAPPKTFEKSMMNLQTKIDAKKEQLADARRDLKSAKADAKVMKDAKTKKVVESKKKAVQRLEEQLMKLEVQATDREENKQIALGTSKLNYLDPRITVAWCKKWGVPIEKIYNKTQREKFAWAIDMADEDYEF
As to the kind of experiment: Plasmid DNA relaxation assay, hTopIB. The class given is biochemical.

Data set [6] relates to Murine macrophages BALB/c. The data set is described as follows: Toxicity against BALB/c murine macrophages. The class given is cell-based. The note with it: Mus musculus, Macrophage, read-out: Murine macrophages BALB/c IC50.
For data set [7], the system named is L. infantum promastigotes. The data set is described as follows: Activity against L. infantum promastigotes. Format: cell-based. The note with it: Leishmania infantum, read-out: IC50 against L. infantum promastigotes.
The target of data set [8] is T1, LdTopIB. The data set is described as follows: Supercoiled plasmid DNA TopIB-mediated cleavage assay, LdTopIB. Format: biochemical.
Data set [9] addresses T2, hTopIB. As to the kind of experiment: Supercoiled plasmid DNA TopIB-mediated cleavage assay, hTopIB. Format: biochemical. The note with it: 100 μM.
Data set [10] relates to Leishmania donovani, Trypanosoma brucei rhodesiense, Trypanosoma cruzi. The data set is described as follows: Antiprotozoal activity against all the studied protozoa. Format: cell-based. The note with it: read-out: IC50 values against all the studied protozoa. The method in brief:
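In vitro growth-inhibition IC50 against L. donovani, T. cruzi and T. b. rhodesiense. Values are averages of at least two independent assays, each run in duplicate. Reference drugs in the same set are melarsoprol, benznidazole, miltefosine and podophyllotoxin.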

Another data set addresses leukotriene B4 ω-oxidase. The note with it: read-out: IC50 leukotriene B4 ω-oxidase; suicide inhibitor; cited from earlier work.
The subject of data set [11] is L. infantum promastigotes. The note with it: 400 μM, 24 h.

Take `CCCCCCCCCCCC#CCCCCC(=O)O` [6-ODA, 6-octadecynoic acid]: the “IC50 against fluconazole resistant Candida albicans strains” value in [1] is 0.45 to 0.65 µg/mL.
Usually EC50 stands for the concentration at which the effect is half-maximal. `CC[C@@]1(O)C(=O)OCc2c1cc1n(c2=O)Cc2cc3ccccc3nc2-1` [CPT, camptothecin, reference compound] registered an EC50 at LdTopIB [2] of 0.67 ± 0.08 µM.
In turn, `CCCCCCCCCCCCCCCC#CC(=O)O` [2-ODA, 2-octadecynoic acid] returned an EC50 on LdTopIB [2] of 5.3 ± 0.7 µM.
Consider `CCCCCCCCCCCCCC#CC(=O)O` [2-HDA, 2-hexadecynoic acid], for which the IC50 in [3] was 83.6 µM; in [4] it was 17.8 µM; in “L6 cell cytotoxicity”, 340 µM; in data set [6] it was above 100 µM; in data set [7], 14.9 µM; in [10] it was 17.8 to 83.6 µM. In addition, the EC50 is 28.7 ± 1.3 µM on LdTopIB [2] and above 100 µM on hTopIB [5]. On hTopIB [5], the “inhibition of hTopIB at 100 μM” value is “neither 2-TDA nor 2-HDA was inhibitory”. Further, the “inhibition of catalytic activity of LdTopIB” value against LdTopIB [8] (100 μM) is “inhibits the catalytic activity”. Moreover, the “enzymatic activity of LdTopIB after pre-incubation” value on LdTopIB [8] (pre-incubated 15 min with 100 μM before DNA and CPT) is listed as “fully inhibited”. Moreover, the “inhibition of hTopIB” value at hTopIB [9] is given as “no inhibition”.
For the compound `Nc1nc(N)nc(Nc2ccc([As]3SCC(CO)S3)cc2)n1` (stereo not shown) [Melarsoprol, reference compound], the IC50 in data set [3] worked out at 0.0075 µM.
As to `C#CCCCCCCCCCCCCCCCC(=O)O` [17-ODA, 17-octadecynoic acid], the IC50 at leukotriene B4 ω-oxidase is below 5 µM.
Consider `CCCCCCCCCCCC#CC(=O)O` [2-TDA, 2-tetradecynoic acid], for which a half-maximal effect at LdTopIB [2] (EC50) was put at 67.8 ± 1.1 µM. Further, at hTopIB [5], the EC50 is above 100 µM and the “inhibition of hTopIB at 100 μM” value was “neither 2-TDA nor 2-HDA was inhibitory”. Moreover, the IC50 in data set [10] lay in the range of 24.7 to 255 µM.
On to `OO` [hydrogen peroxide], for which the “apoptotic cells (Annexin-V-FITC)” value in [11] was “positive test”.
